Laboratory results taken from ChEMBL document CHEMBL4346684, “Synthesis and structure-bactericidal activity relationships of non-ketolides: 9-Oxime clarithromycin 11,12-cyclic carbonate featured with three-to eight-atom-length spacers at 3-OH” (Eur J Med Chem, 2019).
In brackets after ≈: the same amount, converted by molar mass. Activity calls are given as the source filed them. The rule behind the calls is not given here.

Columns and labels:
Streptococcus pneumoniae [1] = test: Antimicrobial activity against erythromycin-susceptible Streptococcus pneumoniae ATCC 49619 incubated in CAMHB medium for 20 to 24 hrs by two-fold microbroth dilution method; type: functional
Streptococcus pneumoniae [2] = test: Antimicrobial activity against mef-encoded erythromycin resistant Streptococcus pneumoniae PU09 incubated in CAMHB medium for 20 to 24 hrs by two-fold microbroth dilution method; type: functional
Streptococcus pneumoniae [3] = test: Bactericidal activity against erythromycin-susceptible Streptococcus pneumoniae ATCC 49619 assessed as reduction in colony formation incubated in CAMHB medium for 20 to 24 hrs followed by 24 hrs subculturing in the medium without test compound; type: functional
Streptococcus pneumoniae [4] = test: Ratio of MBC to MIC for erythromycin-susceptible Streptococcus pneumoniae ATCC 49619; type: functional
Streptococcus pneumoniae [5] = test: Bactericidal activity against mef-encoded erythromycin resistant Streptococcus pneumoniae PU09 assessed as reduction in colony formation incubated in CAMHB medium for 20 to 24 hrs followed by 24 hrs subculturing in the medium without test compound; type: functional
Streptococcus pneumoniae [6] = test: Ratio of MBC to MIC for mef-encoded erythromycin resistant Streptococcus pneumoniae PU09; type: functional
Streptococcus pyogenes [7] = test: Antimicrobial activity against inducibly erythromycin resistant Streptococcus pyogenes 01-968 expressing i-ermA incubated in CAMHB medium for 20 to 24 hrs by two-fold microbroth dilution method; type: functional
Streptococcus pyogenes [8] = test: Bactericidal activity against inducibly erythromycin resistant Streptococcus pyogenes 01-968 expressing i-ermA assessed as reduction in colony formation incubated in CAMHB medium for 20 to 24 hrs followed by 24 hrs subculturing in the medium without test compound; type: functional
Streptococcus pyogenes [9] = test: Ratio of MBC to MIC for inducibly erythromycin resistant Streptococcus pyogenes 01-968 expressing i-ermA; type: functional
Staphylococcus aureus [10] = test: Antimicrobial activity against constitutively erythromycin resistant and methicillin resistant Staphylococcus aureus PU20 expressing c-ermC incubated in CAMHB medium for 20 hrs by two-fold microbroth dilution method; type: functional; conditions: PU20, 20 h
Outline: (§1)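 Purified fresh Staphylococcus isolate at about 5×10^5 CFU/ml final in CAMHB, 35 °C for 20 h. Each run included ATCC strains and reference antibiotics as QC, plus an antibiotic-free growth control.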

Staphylococcus aureus [11] = test: Antimicrobial activity against inducibly erythromycin-resistant and methicillin resistant Staphylococcus aureus PU32 expressing i-ermA incubated in CAMHB medium for 20 hrs by two-fold microbroth dilution method; type: functional; conditions: PU32, 20 h; outline: as §1
Staphylococcus aureus [12] = test: Bactericidal activity against inducibly erythromycin-resistant and methicillin resistant Staphylococcus aureus PU32 expressing i-ermA assessed as reduction in colony formation incubated in CAMHB medium for 20 hrs followed by 24 hrs subculturing in the medium without test compound; type: functional
Staphylococcus aureus [13] = test: Ratio of MBC to MIC for inducibly erythromycin-resistant and methicillin resistant Staphylococcus aureus PU32 expressing i-ermA; type: functional
Haemophilus influenzae [14] = test: Antimicrobial activity against azithromycin-susceptible Haemophilus influenzae ATCC 49247 incubated in HTM broth medium for 20 to 24 hrs by two-fold microbroth dilution method; type: functional
Haemophilus influenzae [15] = test: Bactericidal activity against azithromycin-susceptible Haemophilus influenzae ATCC 49247 assessed as reduction in colony formation incubated in HTM broth medium for 20 to 24 hrs followed by 24 hrs subculturing in the medium without test compound; type: functional
Haemophilus influenzae [16] = test: Ratio of MBC to MIC for azithromycin-susceptible Haemophilus influenzae ATCC 49247; type: functional
Streptococcus pneumoniae [17] = test: Bactericidal activity against erythromycin-susceptible Streptococcus pneumoniae ATCC 49619 assessed as log reduction in bacterial CFU at 1XMIC incubated for 1 to 24 hrs by broth dilution method; type: functional
Outline: (§2)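 Samples taken at 1, 2, 4, 6, 8, 12, 24 h, diluted and plated, colonies counted after 20-24 h at 35 °C; log CFU plotted against time. Detection limit 300 CFU/mL.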

Streptococcus pneumoniae [18] = test: Bactericidal activity against erythromycin-susceptible Streptococcus pneumoniae ATCC 49619 incubated at >1XMIC incubated for 1 to 24 hrs by broth dilution method; type: functional, organism-based; outline: as §2
Streptococcus pneumoniae [19] = test: Bactericidal activity against mef-encoded erythromycin resistant Streptococcus pneumoniae PU09 at 1 to 16xMIC incubated for 1 to 24 hrs by broth dilution method; type: functional, organism-based
Outline: (§3)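 Samples were taken at 1, 2, 4, 6, 8, 12 and 24 h, diluted and subcultured at 35 °C for 20–24 h. Colonies were counted and log CFU plotted against time; detection limit 300 CFU/mL.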

Streptococcus pyogenes [20] = test: Bactericidal activity against inducibly erythromycin resistant Streptococcus pyogenes 01-968 expressing i-ermA at 1 to 16XMIC incubated for 12 hrs by broth dilution method; type: functional, organism-based; outline: as §3
Streptococcus pyogenes [21] = test: Bactericidal activity against inducibly erythromycin resistant Streptococcus pyogenes 01-968 expressing i-ermA assessed as log reduction in bacterial CFU at 1 to 16XMIC incubated for 24 hrs by broth dilution method; type: functional; outline: as §3
[22] = AUCinfinity in Sprague-Dawley rat at 20 mg/kg, po administered as single dose measured for 0.25 to 24 hrs by LC-MS/MS analysis; type: ADME, organism-based; design: dose 20 mg/kg, time infinity, route oral; conditions: in vivo
Outline: (§4)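 Male SD rats (2-3 per compound) given a single oral 20 mg/kg dose in saline with 1% DMF/20% hydroxypropyl-β-cyclodextrin (w/v). Blood drawn at 0.25, 0.5, 1, 2, 4, 6, 8 and 24 h, centrifuged 2500 g, 5 min, 4 °C; drug quantified by LC-MS/MS. Noncompartmental parameters calculated (AUC0-t, AUCinf, CL, t1/2, MRT, Cmax, Tmax); mean ± s.d.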

[23] = AUC (0 to t) in Sprague-Dawley rat at 20 mg/kg, po administered as single dose measured for 0.25 to 24 hrs by LC-MS/MS analysis; type: ADME, organism-based; design: time 0.25-24 hr, dose 20 mg/kg, route oral; conditions: in vivo; outline: as §4
[24] = Clearance in Sprague-Dawley rat at 20 mg/kg, po administered as single dose measured for 0.25 to 24 hrs by LC-MS/MS analysis; type: ADME, organism-based; conditions: in vivo; outline: as §4
[25] = Half life in Sprague-Dawley rat at 20 mg/kg, po administered as single dose measured for 0.25 to 24 hrs by LC-MS/MS analysis; type: ADME, organism-based; conditions: in vivo; outline: as §4
[26] = MRT in Sprague-Dawley rat at 20 mg/kg, po administered as single dose measured for 0.25 to 24 hrs by LC-MS/MS analysis; type: ADME, organism-based; conditions: in vivo; outline: as §4
[27] = Tmax in Sprague-Dawley rat at 20 mg/kg, po administered as single dose measured for 0.25 to 24 hrs by LC-MS/MS analysis; type: ADME, organism-based; conditions: in vivo; outline: as §4
[28] = Cmax in Sprague-Dawley rat at 20 mg/kg, po administered as single dose measured for 0.25 to 24 hrs by LC-MS/MS analysis; type: ADME, organism-based; design: dose 20 mg/kg, route oral; conditions: in vivo; outline: as §4
Cytochrome P450 3A4 = Cytochrome P450 3A4 (Homo sapiens, UniProt P08684); test: Inhibition of CYP3A4 in human liver microsomes using midazolam as substrate incubated for 10 mins after substrate addition by HPLC analysis; type: ADME
Outline: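 Human liver microsome CYP3A4 (0.03 mg/mL final), midazolam 5.00 μM final, 0.1 M potassium phosphate pH 7.4 with MgCl2, preincubated 37 °C 5 min. Test compound 0-25.00 μM (ketoconazole 0-0.25 μM as reference) and NADPH 1.5 mM final added; 10 min at 37 °C. Metabolite/internal-standard peak-area ratio measured by UPLC-MS/MS; IC50 fitted.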

Rattus norvegicus [29] = test: Ratio of telithromycin AUC to compound AUC in Sprague-Dawley rat at 20 mg/kg, po administered as single dose measured for 0.25 to 24 hrs by LC-MS/MS analysis; type: ADME, organism-based; conditions: in vivo
Rattus norvegicus [30] = test: Ratio of telithromycin clearance to compound clearance in Sprague-Dawley rat at 20 mg/kg, po administered as single dose measured for 0.25 to 24 hrs by LC-MS/MS analysis; type: ADME, organism-based; conditions: in vivo
Rattus norvegicus [31] = test: Ratio of telithromycin half life to compound half life in Sprague-Dawley rat at 20 mg/kg, po administered as single dose measured for 0.25 to 24 hrs by LC-MS/MS analysis; type: ADME, organism-based; conditions: in vivo
[32] = Ratio of telithromycin MRT to compound MRT in Sprague-Dawley rat at 20 mg/kg, po administered as single dose measured for 0.25 to 24 hrs by LC-MS/MS analysis; type: ADME, organism-based; conditions: in vivo
Rattus norvegicus [33] = test: Ratio of telithromycin Cmax to compound Cmax in Sprague-Dawley rat at 20 mg/kg, po administered as single dose measured for 0.25 to 24 hrs by LC-MS/MS analysis; type: ADME, organism-based; conditions: in vivo
Rattus norvegicus [34] = test: Ratio of telithromycin Tmax to compound Tmax in Sprague-Dawley rat at 20 mg/kg, po administered as single dose measured for 0.25 to 24 hrs by LC-MS/MS analysis; type: ADME, organism-based; conditions: in vivo
Streptococcus pneumoniae [35] = test: Ratio of clarithromycin MBC to compound MBC for mef-encoded erythromycin resistant Streptococcus pneumoniae PU09; type: functional
Streptococcus pyogenes [36] = test: Ratio of clarithromycin MBC to compound MBC for inducibly erythromycin resistant Streptococcus pyogenes 01-968 expressing i-ermA; type: functional
Staphylococcus aureus [37] = test: Ratio of clarithromycin MBC to compound MBC for inducibly erythromycin-resistant and methicillin resistant Staphylococcus aureus PU32 expressing i-ermA; type: functional

Sequence of Cytochrome P450 3A4 (P08684 whole entry): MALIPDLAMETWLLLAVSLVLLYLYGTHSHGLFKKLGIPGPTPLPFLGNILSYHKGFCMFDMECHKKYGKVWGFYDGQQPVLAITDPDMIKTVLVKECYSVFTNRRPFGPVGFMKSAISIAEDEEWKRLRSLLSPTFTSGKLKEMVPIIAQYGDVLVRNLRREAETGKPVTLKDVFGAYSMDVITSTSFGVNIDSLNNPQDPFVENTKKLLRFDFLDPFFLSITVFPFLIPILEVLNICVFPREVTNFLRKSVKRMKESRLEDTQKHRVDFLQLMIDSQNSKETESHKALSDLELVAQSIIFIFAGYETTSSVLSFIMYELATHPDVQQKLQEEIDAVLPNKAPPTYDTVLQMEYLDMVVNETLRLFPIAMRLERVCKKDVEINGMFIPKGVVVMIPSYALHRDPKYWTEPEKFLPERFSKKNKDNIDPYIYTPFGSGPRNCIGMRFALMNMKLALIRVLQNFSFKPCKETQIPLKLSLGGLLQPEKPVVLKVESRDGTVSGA

CC[C@H]1OC(=O)[C@H](C)[C@@H](OC(=O)NCCCc2cccnc2)[C@H](C)[C@@H](O[C@@H]2O[C@H](C)C[C@H](N(C)C)[C@H]2O)[C@](C)(OC)C[C@@H](C)/C(=N\OC)[C@H](C)[C@H]2OC(=O)O[C@@]21C
MIC (Streptococcus pneumoniae [1]): 0.06 µg/mL (≈ 0.0743 µM)
MIC (Streptococcus pneumoniae [2]): 0.5 µg/mL (≈ 0.62 µM)
MBC (Streptococcus pneumoniae [3]): 0.125 µg/mL (≈ 0.155 µM)
Ratio (Streptococcus pneumoniae [4]): 2
MBC (Streptococcus pneumoniae [5]): 0.5 µg/mL (≈ 0.62 µM)
Ratio (Streptococcus pneumoniae [6]): 1
MIC (Streptococcus pyogenes [7]): 0.25 µg/mL (≈ 0.31 µM)
MBC (Streptococcus pyogenes [8]): 2 µg/mL (≈ 2.48 µM)
Ratio (Streptococcus pyogenes [9]): 8
MIC (Staphylococcus aureus [10]): > 256 µg/mL
MIC (Staphylococcus aureus [11]): 8 µg/mL (≈ 9.91 µM)
MBC (Staphylococcus aureus [12]): 16 µg/mL (≈ 19.8 µM)
Ratio (Staphylococcus aureus [13]): 2
MIC (Haemophilus influenzae [14]): 64 µg/mL (≈ 79.3 µM)
MBC (Haemophilus influenzae [15]): 128 µg/mL (≈ 159 µM)
Ratio (Haemophilus influenzae [16]): 2
Activity (Streptococcus pneumoniae [17]): 2 log10CFU
Activity (Streptococcus pneumoniae [18]): Active
Activity (Streptococcus pneumoniae [19]): Active
Activity (Streptococcus pyogenes [20]): Active
Activity (Streptococcus pyogenes [21]): <=3 log10CFU
AUC(0-inf) [22]: 6760 ng·h/mL
AUC(0-t) [23]: 6730 ng·h/mL
CL/F [24]: 50.6 mL/min/kg
half-life [25]: 2.94 h
MRT [26]: 4.53 h
Tmax [27]: 0.833 h
Cmax [28]: 1030 ng/mL
IC50 (Cytochrome P450 3A4): 2500 nM
Ratio (Rattus norvegicus [29]): 7
Ratio (Rattus norvegicus [30]): 7
Ratio (Rattus norvegicus [31]): 2.4
Ratio [32]: 1.4
Ratio (Rattus norvegicus [33]): 5
Ratio (Rattus norvegicus [34]): 0.4
Ratio (Streptococcus pneumoniae [35]): 32
Ratio (Streptococcus pyogenes [36]): 32
Ratio (Staphylococcus aureus [37]): 32
